One molecule from paper PMC5088049 (Pharmacogenetics and genomics, 2016) can be followed below.

Common to all, as to type: in vitro ADME
For one data set, the target named is AKR1C3 Arg258Cys (Homo sapiens, UniProt P42330, R258C). Kind of data set: Kinetics of EXE reduction to 17β-DHE, recombinant AKR1C3 Arg258Cys.
The next data set concerns the target T1, AKR1C4 Gly135Glu (Homo sapiens, UniProt P17516, G135E).
T1 sequence (P17516 1-323 G135E): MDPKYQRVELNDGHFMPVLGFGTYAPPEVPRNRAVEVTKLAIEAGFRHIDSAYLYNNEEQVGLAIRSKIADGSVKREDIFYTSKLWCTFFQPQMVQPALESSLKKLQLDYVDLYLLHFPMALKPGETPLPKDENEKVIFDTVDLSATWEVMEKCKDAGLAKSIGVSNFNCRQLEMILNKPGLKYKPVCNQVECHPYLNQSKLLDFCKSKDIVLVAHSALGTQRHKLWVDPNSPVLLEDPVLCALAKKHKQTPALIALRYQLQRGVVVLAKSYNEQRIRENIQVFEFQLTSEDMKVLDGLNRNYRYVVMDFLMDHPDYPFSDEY
Kind of data set: Kinetics of EXE reduction to 17β-DHE, recombinant AKR1C4 Gly135Glu. Conditions: for VMAX: normalized to enzyme purity.

A further data set deals with AKR1C1 (Homo sapiens, UniProt Q04828). Kind of data set: Metabolite identification, overnight incubation with recombinant AKR1C1. Conditions: 200 µM EXE, 18-h incubation, 1.5 µg recombinant AKR1C1. The method in brief:
(§1)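 Wildtype enzyme was His-tagged, expressed in E. coli BL21 (IPTG induction), Ni-NTA purified and dialysed against PBS. It was stopped with ice-cold acetonitrile and centrifuged. UPLC/ESI+ full scan (m/z 100–450) was followed by targeted MS/MS transitions. Retention times were matched to synthetic 17α/17β-dihydro standards.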

In another data set the target is T2, AKR1C4 (Homo sapiens, UniProt P17516).
T2 sequence (P17516 1-323): T1 sequence (P17516 1-323 G135E) with E135G
Put plainly: Kinetics of EXE reduction to 17β-DHE, recombinant AKR1C4. Conditions: wildtype AKR1C4; for VMAX: normalized to enzyme purity.

A short description of data set [1]: Metabolite identification, overnight incubation with pooled human liver cytosol. Conditions: 200 µM EXE, 18-h incubation, 7.5 µg pooled human liver cytosol, PBS pH 7.4, 37°C, NADPH regeneration system.
A further data set addresses AKR1C2 (Homo sapiens, UniProt P52895). Put plainly: Metabolite identification, overnight incubation with recombinant AKR1C2. The note with it: 200 µM EXE, 18-h incubation, 1.5 µg recombinant AKR1C2. The method in brief:
as §1

A further data set addresses T3, AKR1C4 Leu311Val (Homo sapiens, UniProt P17516, L311V).
T3 sequence (P17516 1-323 L311V): T1 sequence (P17516 1-323 G135E) with E135G, L311V
Put plainly: Kinetics of EXE reduction to 17β-DHE, recombinant AKR1C4 Leu311Val.

Substitutions are numbered along the chain they refer to.

AKR1C3 Arg258Cys, sequence (P42330 whole entry R258C): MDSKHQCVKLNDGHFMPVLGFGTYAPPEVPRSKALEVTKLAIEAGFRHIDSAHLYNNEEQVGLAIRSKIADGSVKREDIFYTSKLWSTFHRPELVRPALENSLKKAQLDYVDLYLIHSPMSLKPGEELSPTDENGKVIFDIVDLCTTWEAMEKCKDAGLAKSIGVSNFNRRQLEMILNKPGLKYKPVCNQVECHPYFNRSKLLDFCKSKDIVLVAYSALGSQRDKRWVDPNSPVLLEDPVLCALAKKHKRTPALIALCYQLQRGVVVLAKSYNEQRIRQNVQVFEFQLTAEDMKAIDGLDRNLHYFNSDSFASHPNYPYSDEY
AKR1C1, sequence (Q04828 whole entry): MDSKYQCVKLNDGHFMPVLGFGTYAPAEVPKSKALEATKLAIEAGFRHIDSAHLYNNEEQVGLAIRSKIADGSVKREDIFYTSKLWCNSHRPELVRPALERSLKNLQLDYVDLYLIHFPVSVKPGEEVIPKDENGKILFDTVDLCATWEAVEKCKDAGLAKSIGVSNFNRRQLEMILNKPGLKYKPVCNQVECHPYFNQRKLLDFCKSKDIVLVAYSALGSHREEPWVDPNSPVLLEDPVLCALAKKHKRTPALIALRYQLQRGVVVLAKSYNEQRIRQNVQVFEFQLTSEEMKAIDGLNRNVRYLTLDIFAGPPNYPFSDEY
AKR1C2, sequence (P52895 whole entry): as the sequence (Q04828 whole entry) above, with T38V, R47H, L54V, C87S, V151M, R170H, Q172L counted along it

Take `C=C1C[C@@H]2[C@H](CC[C@]3(C)C(=O)CC[C@@H]23)[C@@]2(C)C=CC(=O)C=C12` [exemestane, 6-methylenandrosa-1,4-diene-3-17-dione]: the Km (as a rule, the substrate concentration at which the rate is half of its maximum) worked out at 75.8 ± 19.9 µM on AKR1C3 Arg258Cys (AKR1C3 Arg258Cys (rs62621365), 17β-DHE formation); 311 ± 75.7 µM at AKR1C4 Gly135Glu (AKR1C4 Gly135Glu (rs11253043), 17β-DHE formation); 9.7 ± 1.9 µM at AKR1C4 (17β-DHE formation); 11.9 ± 2 µM on AKR1C4 Leu311Val (AKR1C4 Leu311Val (rs17134592), 17β-DHE formation). Further, the CLINT is 3e-05 µL/min/mg at AKR1C3 Arg258Cys (AKR1C3 Arg258Cys, VMAX/KM); 6e-05 µL/min/mg at AKR1C4 Gly135Glu (AKR1C4 Gly135Glu, VMAX/KM); 0.00024 µL/min/mg at AKR1C4 (VMAX/KM); 0.00053 µL/min/mg at AKR1C4 Leu311Val (AKR1C4 Leu311Val, VMAX/KM). Further, the VMAX on AKR1C3 Arg258Cys (AKR1C3 Arg258Cys, normalized to enzyme purity) was determined as 2.3 ± 0.1 picomoles·min^−1·mg^−1; at AKR1C4 Gly135Glu (AKR1C4 Gly135Glu), 19.1 ± 4.2 picomoles·min^−1·mg^−1; at AKR1C4 Gly135Glu (AKR1C4 Gly135Glu, listed as EXE) it was 19.1 ± 4.2 picomoles·min^−1·mg^−1; on AKR1C4 it was 2.3 ± 0.6 picomoles·min^−1·mg^−1; on AKR1C4 (listed as EXE), 2.3 ± 0.6 picomoles·min^−1·mg^−1; on AKR1C4 Leu311Val (AKR1C4 Leu311Val, normalized to enzyme purity), 6.3 ± 0.8 picomoles·min^−1·mg^−1. In addition, the “affinity for EXE of AKR1C3 Arg258Cys relative to wildtype” value on AKR1C3 Arg258Cys (lower affinity (KM) than wildtype AKR1C3) is reported as “roughly 6 fold”. Further, the “VMAX of AKR1C4 Gly135Glu relative to wildtype” value at AKR1C4 Gly135Glu (faster than wildtype AKR1C4) was determined as 8 fold. The metabolites formed entry on AKR1C1 and on AKR1C2 was “only 17β-DHE formation” throughout. Also, the metabolite formed in data set [1] is reported as 17β-DHE although a lesser amount of 17α-DHE was detected as well.
